Measurements: ChEMBL document CHEMBL1649231, “In vitro activities of panduratin A against clinical Staphylococcus strains” (2009)
≈ marks a conversion by molar mass, not a printed value.

What was measured:
Type in all cases: functional
Staphylococcus aureus [1] = experiment: Antimicrobial activity against methicillin-resistant Staphylococcus aureus after 24 hrs by broth microdilution method
Method in brief: (§1)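 Clinical isolates came from blood, body fluids, genital secretions, pus or sputum, identified conventionally or by Vitek. MICs were run by CLSI M7-A6 broth microdilution in Mueller-Hinton broth with 5 × 10^5 CFU/ml inoculum. Agents were twofold serially diluted, starting from 10% DMSO. Drug-free and uninoculated controls were included. Plates were incubated aerobically at 37°C for 24 h; MIC is the lowest concentration giving no visible growth.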

Staphylococcus aureus [2] = experiment: Antimicrobial activity against methicillin-susceptible Staphylococcus aureus after 24 hrs by broth microdilution method; method in brief: as §1
Staphylococcus simulans [3] = experiment: Antimicrobial activity against methicillin-resistant coagulase-negative Staphylococcus simulans after 24 hrs by broth microdilution method; method in brief: as §1
[4] = system: Staphylococcus haemolyticus; experiment: Bactericidal activity against methicillin-resistant coagulase-negative Staphylococcus haemolyticus after 24 hrs by plate counting method
[5] = system: Staphylococcus haemolyticus; experiment: Antimicrobial activity against methicillin-resistant coagulase-negative Staphylococcus haemolyticus assessed as resistant isolates after 24 hrs by broth microdilution method
[6] = system: Staphylococcus haemolyticus; experiment: Antimicrobial activity against methicillin-resistant coagulase-negative Staphylococcus haemolyticus assessed as susceptible isolates after 24 hrs by broth microdilution method
[7] = system: Staphylococcus haemolyticus; experiment: Antimicrobial activity against methicillin-resistant coagulase-negative Staphylococcus haemolyticus after 24 hrs by broth microdilution method; method in brief: as §1
[8] = system: Staphylococcus epidermidis; experiment: Bactericidal activity against methicillin-resistant coagulase-negative Staphylococcus epidermidis after 24 hrs by plate counting method
[9] = system: Staphylococcus epidermidis; experiment: Antimicrobial activity against methicillin-resistant coagulase-negative Staphylococcus epidermidis assessed as resistant isolates after 24 hrs by broth microdilution method
[10] = system: Staphylococcus epidermidis; experiment: Antimicrobial activity against methicillin-resistant coagulase-negative Staphylococcus epidermidis assessed as susceptible isolates after 24 hrs by broth microdilution method
[11] = system: Staphylococcus epidermidis; experiment: Antimicrobial activity against methicillin-resistant coagulase-negative Staphylococcus epidermidis after 24 hrs by broth microdilution method; method in brief: as §1
Staphylococcus hominis [12] = experiment: Bactericidal activity against methicillin-resistant coagulase-negative Staphylococcus hominis after 24 hrs by plate counting method
Staphylococcus hominis [13] = experiment: Antimicrobial activity against methicillin-resistant coagulase-negative Staphylococcus hominis assessed as resistant isolates after 24 hrs by broth microdilution method
Staphylococcus hominis [14] = experiment: Antimicrobial activity against methicillin-resistant coagulase-negative Staphylococcus hominis assessed as susceptible isolates after 24 hrs by broth microdilution method
Staphylococcus aureus [15] = experiment: Bactericidal activity against methicillin-susceptible Staphylococcus aureus after 24 hrs by plate counting method
Method in brief: (§2)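 Clinical staphylococcal isolates from patient body fluids, blood, genital secretions, pus or sputum; species by conventional methods or Vitek. Twofold dilutions in Mueller-Hinton broth, inoculum 5 × 10^5 CFU/ml, 37°C aerobic 24 h (CLSI M7-A6 microdilution). About 100 μl from each well without visible growth spread on MHA; 37°C 24 h. MBC = lowest concentration giving no growth on agar.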

Staphylococcus hominis [16] = experiment: Antimicrobial activity against methicillin-resistant coagulase-negative Staphylococcus hominis after 24 hrs by broth microdilution method; method in brief: as §1
Staphylococcus aureus [17] = experiment: Bactericidal activity against methicillin-resistant Staphylococcus aureus after 24 hrs by plate counting method
Staphylococcus aureus [18] = experiment: Antimicrobial activity against methicillin-susceptible Staphylococcus aureus assessed as resistant isolates after 24 hrs by broth microdilution method
Staphylococcus aureus [19] = experiment: Antimicrobial activity against methicillin-resistant Staphylococcus aureus assessed as resistant isolates after 24 hrs by broth microdilution method
Staphylococcus aureus [20] = experiment: Antimicrobial activity against methicillin-susceptible Staphylococcus aureus assessed as susceptible isolates after 24 hrs by broth microdilution method
Staphylococcus aureus [21] = experiment: Antimicrobial activity against methicillin-resistant Staphylococcus aureus assessed as susceptible isolates after 24 hrs by broth microdilution method
Staphylococcus simulans [22] = experiment: Antimicrobial activity against methicillin-resistant coagulase-negative Staphylococcus simulans assessed as resistant isolates after 24 hrs by broth microdilution method
Staphylococcus simulans [23] = experiment: Bactericidal activity against methicillin-resistant coagulase-negative Staphylococcus simulans after 24 hrs by plate counting method; method in brief: as §2
Mammaliicoccus sciuri [24] = experiment: Antimicrobial activity against methicillin-resistant coagulase-negative Staphylococcus sciuri after 24 hrs by broth microdilution method; method in brief: as §1
Mammaliicoccus sciuri [25] = experiment: Antimicrobial activity against methicillin-resistant coagulase-negative Staphylococcus sciuri assessed as resistant isolates after 24 hrs by broth microdilution method
Mammaliicoccus sciuri [26] = experiment: Bactericidal activity against methicillin-resistant coagulase-negative Staphylococcus sciuri after 24 hrs by plate counting method; method in brief: as §2
Staphylococcus hominis [27] = experiment: Antimicrobial activity against methicillin-susceptible coagulase-negative Staphylococcus hominis after 24 hrs by broth microdilution method; method in brief: as §1
Staphylococcus hominis [28] = experiment: Antimicrobial activity against methicillin-susceptible coagulase-negative Staphylococcus hominis assessed as susceptible isolates after 24 hrs by broth microdilution method
Staphylococcus hominis [29] = experiment: Antimicrobial activity against methicillin-susceptible coagulase-negative Staphylococcus hominis assessed as resistant isolates after 24 hrs by broth microdilution method
Staphylococcus hominis [30] = experiment: Bactericidal activity against methicillin-susceptible coagulase-negative Staphylococcus hominis after 24 hrs by plate counting method; method in brief: as §2
[31] = system: Staphylococcus epidermidis; experiment: Antimicrobial activity against methicillin-susceptible coagulase-negative Staphylococcus epidermidis after 24 hrs by broth microdilution method; method in brief: as §1
[32] = system: Staphylococcus epidermidis; experiment: Antimicrobial activity against methicillin-susceptible coagulase-negative Staphylococcus epidermidis assessed as susceptible isolates after 24 hrs by broth microdilution method
[33] = system: Staphylococcus epidermidis; experiment: Antimicrobial activity against methicillin-susceptible coagulase-negative Staphylococcus epidermidis assessed as resistant isolates after 24 hrs by broth microdilution method
[34] = system: Staphylococcus epidermidis; experiment: Bactericidal activity against methicillin-susceptible coagulase-negative Staphylococcus epidermidis after 24 hrs by plate counting method; method in brief: as §2
[35] = system: Staphylococcus haemolyticus; experiment: Antimicrobial activity against methicillin-susceptible coagulase-negative Staphylococcus haemolyticus after 24 hrs by broth microdilution method; method in brief: as §1
[36] = system: Staphylococcus haemolyticus; experiment: Antimicrobial activity against methicillin-susceptible coagulase-negative Staphylococcus haemolyticus assessed as susceptible isolates after 24 hrs by broth microdilution method
[37] = system: Staphylococcus haemolyticus; experiment: Antimicrobial activity against methicillin-susceptible coagulase-negative Staphylococcus haemolyticus assessed as resistant isolates after 24 hrs by broth microdilution method
[38] = system: Staphylococcus haemolyticus; experiment: Bactericidal activity against methicillin-susceptible coagulase-negative Staphylococcus haemolyticus after 24 hrs by plate counting method; method in brief: as §2
Staphylococcus simulans [39] = experiment: Antimicrobial activity against methicillin-susceptible coagulase-negative Staphylococcus simulans after 24 hrs by broth microdilution method; method in brief: as §1
Staphylococcus simulans [40] = experiment: Antimicrobial activity against methicillin-susceptible coagulase-negative Staphylococcus simulans assessed as susceptible isolates after 24 hrs by broth microdilution method
Method in brief: (§3)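 Clinical isolates from blood, body fluids, pus, sputum or genital secretions, identified conventionally or by Vitek, were tested alongside ATCC 29213 and ATCC 12228 controls. CLSI M7-A6 broth microdilution in Mueller-Hinton broth used twofold dilutions from a 10% DMSO solution and 5 × 10^5 CFU/ml inoculum. Drug-free and uninoculated wells served as controls; incubation was aerobic at 37°C for 24 h. MIC was the lowest concentration with no visible growth.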

Staphylococcus simulans [41] = experiment: Bactericidal activity against methicillin-susceptible coagulase-negative Staphylococcus simulans after 24 hrs by plate counting method; method in brief: as §2
Mammaliicoccus sciuri [42] = experiment: Antimicrobial activity against methicillin-susceptible coagulase-negative Staphylococcus sciuri after 24 hrs by broth microdilution method; method in brief: as §1
Mammaliicoccus sciuri [43] = experiment: Antimicrobial activity against methicillin-susceptible coagulase-negative Staphylococcus sciuri assessed as susceptible isolates after 24 hrs by broth microdilution method; method in brief: as §3
Mammaliicoccus sciuri [44] = experiment: Antimicrobial activity against methicillin-susceptible coagulase-negative Staphylococcus sciuri assessed as resistant isolates after 24 hrs by broth microdilution method
Mammaliicoccus sciuri [45] = experiment: Bactericidal activity against methicillin-susceptible coagulase-negative Staphylococcus sciuri after 24 hrs by plate counting method; method in brief: as §2
[46] = Staphylococcus haemolyticus, 24 h
[47] = Staphylococcus epidermidis, 24 h

Q: Which results are given for `Cc1onc(-c2ccccc2)c1C(=O)N[C@@H]1C(=O)N2[C@@H]1SC(C)(C)[C@@H]2C(=O)O` [OXACILLIN]?
A: MIC50 (Staphylococcus aureus [1]): 64 µg/mL (≈ 159 µM); MIC90 (Staphylococcus aureus [1]): 64 µg/mL (≈ 159 µM); MIC (Staphylococcus aureus [2]): 0.125 µg/mL (≈ 0.311 µM); MIC50 (Staphylococcus aureus [2]): 0.125 µg/mL (≈ 0.311 µM); MIC90 (Staphylococcus aureus [2]): 1 µg/mL (≈ 2.49 µM); MIC50 (Staphylococcus simulans [3]): 64 µg/mL (≈ 159 µM); MIC90 (Staphylococcus simulans [3]): 64 µg/mL (≈ 159 µM); MBC90 [4]: 256 µg/mL (≈ 638 µM); MBC [4, 46]: 1 µg/mL (≈ 2.49 µM); Activity [5]: 74%; Activity [6]: 26%; MIC50 [7]: 64 µg/mL (≈ 159 µM); MIC90 [7]: 64 µg/mL (≈ 159 µM); MBC90 [8]: 256 µg/mL (≈ 638 µM); MBC [8, 47]: 1 µg/mL (≈ 2.49 µM); Activity [9]: 74%; Activity [10]: 26%; MIC50 [11]: 64 µg/mL (≈ 159 µM); MIC90 [11]: 64 µg/mL (≈ 159 µM); MBC90 (Staphylococcus hominis [12]): 256 µg/mL (≈ 638 µM); MBC (Staphylococcus hominis [12]; Staphylococcus hominis, 24 h): 1 µg/mL (≈ 2.49 µM); Activity (Staphylococcus hominis [13]): 74%; Activity (Staphylococcus hominis [14]): 26%; MBC50 (Staphylococcus aureus [15]): 16 µg/mL (≈ 39.9 µM); MBC90 (Staphylococcus aureus [15]): 64 µg/mL (≈ 159 µM); MBC (Staphylococcus aureus [15]; Staphylococcus aureus, 24 h): 1 µg/mL (≈ 2.49 µM); MIC50 (Staphylococcus hominis [16]): 64 µg/mL (≈ 159 µM); MIC90 (Staphylococcus hominis [16]): 64 µg/mL (≈ 159 µM); MBC50 (Staphylococcus aureus [17]): 256 µg/mL (≈ 638 µM); MBC90 (Staphylococcus aureus [17]): 512 µg/mL (≈ 1280 µM); MBC (Staphylococcus aureus [17]; Staphylococcus aureus, 24 h): 256 µg/mL (≈ 638 µM); Activity (Staphylococcus aureus [18]): 11%; Activity (Staphylococcus aureus [19]): 100%; Activity (Staphylococcus aureus [20]): 89%; Activity (Staphylococcus aureus [21]): 0%; Activity (Staphylococcus simulans [22]): 74%; MBC90 (Staphylococcus simulans [23]): 256 µg/mL (≈ 638 µM); MBC (Staphylococcus simulans [23]; Staphylococcus simulans, 24 h): 1 µg/mL (≈ 2.49 µM); MIC50 (Mammaliicoccus sciuri [24]): 64 µg/mL (≈ 159 µM); MIC90 (Mammaliicoccus sciuri [24]): 64 µg/mL (≈ 159 µM); Activity (Mammaliicoccus sciuri [25]): 74%; MBC90 (Mammaliicoccus sciuri [26]): 256 µg/mL (≈ 638 µM); MBC (Mammaliicoccus sciuri [26]; Mammaliicoccus sciuri, 24 h): 1 µg/mL (≈ 2.49 µM); MIC (Staphylococcus hominis [27]): 0.125 µg/mL (≈ 0.311 µM); MIC50 (Staphylococcus hominis [27]): 0.125 µg/mL (≈ 0.311 µM); MIC90 (Staphylococcus hominis [27]): 0.5 µg/mL (≈ 1.25 µM); Activity (Staphylococcus hominis [28]): 96%; Activity (Staphylococcus hominis [29]): 4%; MBC50 (Staphylococcus hominis [30]): 2 µg/mL (≈ 4.98 µM); MBC90 (Staphylococcus hominis [30]): 8 µg/mL (≈ 19.9 µM); MBC (Staphylococcus hominis [30]; Staphylococcus hominis, 24 h): 0.25 µg/mL (≈ 0.623 µM); MIC [31]: 0.125 µg/mL (≈ 0.311 µM); MIC50 [31]: 0.125 µg/mL (≈ 0.311 µM); MIC90 [31]: 0.5 µg/mL (≈ 1.25 µM); Activity [32]: 96%; Activity [33]: 4%; MBC50 [34]: 2 µg/mL (≈ 4.98 µM); MBC90 [34]: 8 µg/mL (≈ 19.9 µM); MBC [34, 47]: 0.25 µg/mL (≈ 0.623 µM); MIC [35]: 0.125 µg/mL (≈ 0.311 µM); MIC50 [35]: 0.125 µg/mL (≈ 0.311 µM); MIC90 [35]: 0.5 µg/mL (≈ 1.25 µM); Activity [36]: 96%; Activity [37]: 4%; MBC50 [38]: 2 µg/mL (≈ 4.98 µM); MBC90 [38]: 8 µg/mL (≈ 19.9 µM); MBC [38, 46]: 0.25 µg/mL (≈ 0.623 µM); MIC (Staphylococcus simulans [39]): 0.125 µg/mL (≈ 0.311 µM); MIC50 (Staphylococcus simulans [39]): 0.125 µg/mL (≈ 0.311 µM); MIC90 (Staphylococcus simulans [39]): 0.5 µg/mL (≈ 1.25 µM); Activity (Staphylococcus simulans [40]): 96%; MBC50 (Staphylococcus simulans [41]): 2 µg/mL (≈ 4.98 µM); MBC90 (Staphylococcus simulans [41]): 8 µg/mL (≈ 19.9 µM); MBC (Staphylococcus simulans [41]; Staphylococcus simulans, 24 h): 0.25 µg/mL (≈ 0.623 µM); MIC (Mammaliicoccus sciuri [42]): 0.125 µg/mL (≈ 0.311 µM); MIC50 (Mammaliicoccus sciuri [42]): 0.125 µg/mL (≈ 0.311 µM); MIC90 (Mammaliicoccus sciuri [42]): 0.5 µg/mL (≈ 1.25 µM); Activity (Mammaliicoccus sciuri [43]): 96%; Activity (Mammaliicoccus sciuri [44]): 4%; MBC50 (Mammaliicoccus sciuri [45]): 2 µg/mL (≈ 4.98 µM); MBC90 (Mammaliicoccus sciuri [45]): 8 µg/mL (≈ 19.9 µM); MBC (Mammaliicoccus sciuri [45]; Mammaliicoccus sciuri, 24 h): 0.25 µg/mL (≈ 0.623 µM)
